PGC1a acetyl inh = lowers PGC1a acetylation signal in U2OS cells; AlphaScreen anti-acetyl-lysine; with virally co-expressed GCN5 acetyltransferase; inhibition, % at 15.6 µM; 350,000 compounds, 0.17% hits;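 active = every replicate shows inhibition of at least 40%; inconclusive = mean inhibition at least 40% but some replicate below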;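 also: 0% = neutral control wells and 100% = positive control wells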
PAX8 reporter = lowers PAX8-driven luciferase in RMG-I cells. RMG-I TPO-luciferase reporter, SteadyGlo, 24 h. inhibition, % at 12.6 µM. 360,000 compounds, 1.2% hits;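 active = mean replicate inhibition at least 60% with every replicate also reaching 60%; inconclusive = only one of the two criteria is met; inactive = mean below 60% and not all replicates reaching 60%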;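 also: luciferase light reporting Pax8 driven TPO promoter activity; plate controls were median of neutral control wells for no effect and mitoxantrone controls for full effect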
FN deposition inh = fibronectin deposition inhibition | AH1F fibroblasts, Alexa488-fibronectin deposition fluorescence, overnight | inhibition, % at 12.6 µM | 350,000 compounds, 0.086% hits;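 active = mean inhibition across replicates of 30% or more, regardless of how many single replicates reach that level; inconclusive = mean under 30% yet at least half of replicates reach 30%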;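 also: positive control wells lacked labelled fibronectin entirely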
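Assay system: AH1F fibroblasts assembling fluorescent fibronectin matrix; Amount: 10000 AH1F cells per well; Buffer or medium: DMEM, 2% serum; Probe or stimulus: Alexa488-fibronectin, 24 nM final in well; Doses: single compound dose, delivered by pin transfer; Incubation: 1 h adhesion, overnight exposure; Measured by: fluorescence 485/525 nm; Read-out: fibronectin deposition inhibition.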
Env fusion inh = HIV envelope-mediated fusion inhibition. HeLa-JRFL Env/CEM21 cell fusion, luciferase. inhibition, % at 12.3 µM. 360,000 compounds, 1.1% hits. AID 651610;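 active = mean replicate inhibition score of at least 50 and every replicate individually at or above 50; inconclusive = only one of the two criteria met; inactive = mean below 50 and not all replicates reaching 50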;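 also: 0% = plate neutral controls and 100% = maraviroc near 300 nM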
F508del corr = correctors of CFTR F508del function in bronchial epithelial cells | CFBE cells, YFP halide quenching; stimulated with forskolin plus potentiator P3; % fluorescence drop versus neutral controls | activity (quench increase), % at 7.58 µM | 350,000 compounds, 0.36% hits;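 active = mean added fluorescence quench of at least 8% versus neutral control, with both replicates also reaching 8%; inconclusive = only one of the mean or replicate conditions met; inactive = mean below 8% and not both replicates reaching 8%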;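 also: cells transiently co-express mutant CFTR-F508del with the halide-sensitive YFP; corrector assay measuring rescue of mutant channel to the surface after 24 h compound exposure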
EWS-Fli block = EWS/Fli transcriptional activity inhibition. AID 651661. inhibition, % at 12.6 µM. 350,000 compounds, 0.67% hits. A673 NR0B1-luciferase reporter, viability-normalised;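 active = mean inhibition of at least 50% after viability correction, with every replicate also passing that limit; inconclusive = mean reaches 50% but only one of two replicates passes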;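 also: firefly luciferase signal divided by Alamar Blue viability fluorescence both relative to DMSO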
Starred values were filed as active, the others as inactive; ? = inconclusive; nt = not tested or not shown; ! = a repeat was not active; [ ] = another dose, or the depositor's remark. Sampled rows, rich in hits. Any-hit rate of the full collection: about 2.3%.

SMILES	PGC1a acetyl inh	PAX8 reporter	FN deposition inh	Env fusion inh	F508del corr	EWS-Fli block
O=C(Nc1ccc(C(F)(F)F)cc1)N1C[C@@H]2N[C@H](C1)C2c1ccc(/C=C/c2ccccc2)cc1 (stereo partly specified)	73*!	90*!	4	nt	-3	6
CN(C[C@H]1N[C@@H](CO)[C@@H]1c1ccc(C2=CCCC2)cc1)C(=O)c1ccccn1	2	72*	3	nt	-2	27
O=C(Nc1ccc(Cl)c(C(F)(F)F)c1)[C@@H]1CC=C[C@@H]2CCN(Cc3ccc(Cl)c(Cl)c3)C(=O)[C@@H]21	-1	30	-20	84*	4	7
COc1ccc2c3c(n(C)c2c1)[C@H](CO)N(C(=O)C1CCCC1)CC31CCN(Cc2cccc(F)c2)CC1	nt	27	nt	nt	5	39
O=C(C[C@@H]1CC[C@H]2[C@@H](COC[C@H](O)CN2Cc2ccc(F)cc2)O1)NCc1ccncn1	-1	-16	-3	-3[16.7 µM]	1	0
CC(C)NC(=O)Nc1ccc2c(c1)C(=O)N(C)[C@H]1CC[C@H](CC(=O)NC3CCCCC3)O[C@H]1CO2	-11	4	-19	-22[16.7 µM]	1	-2
Cc1ccc(-c2cnc3c(Nc4cccc(OC(F)(F)C(F)F)c4)nccn23)cc1	nt	-8	-1	61*	1	-24
Cc1cc2c(cc(C(=O)OC(C)C(=O)NCc3ccc(F)cc3)n2C)o1 (stereo unspecified)	7	2	5	nt	29*	-1
Cc1ccc2c(CN3CCN(S(=O)(=O)c4ccc(Cl)cc4)CC3)cc(=O)oc2c1C	1	-5	-3	33	19*	24
CNC[C@@H]1Oc2ccc(NS(C)(=O)=O)cc2C(=O)N(C)C[C@@H]1C	nt	nt	-12	nt	nt	nt
CCn1c2ccccc2c2cc(NC(=O)c3cccc(OC)c3OC)ccc21	nt	-22	6	nt	-1	-2
COC(=O)C[C@H]1CC[C@H]2[C@@H](COc3ccc(NC(=O)CN(C)C)cc3C(=O)N2C)O1	nt	nt	-21	nt	nt	nt
CN(C)c1nc(NCc2ccccc2)nc(SCC(=O)Nc2ccc(Cl)c(Cl)c2)n1	-3	nt	-10	57*	nt	nt
O=P(OC1CCCCC1)(OC1CCCCC1)C(O)c1ccc(Cl)cc1Cl (stereo unspecified)	-2	nt	-5	61*	nt	nt
NC(=O)CSc1nnc(-c2cccc(S(=O)(=O)N3CCCCC3)c2)o1	nt	-21	-2	3	3	4
O=C(Nc1cc(C(F)(F)F)ccc1N1CCCCC1)c1cccc([N+](=O)[O-])c1	2	nt	nt	98*	nt	nt
COc1ccc(C(=O)CCN2CCN(c3ccccc3OC)CC2)cc1	5	83*	-9	-22	-6	-4
CCNC1=C(Cl)C(=O)c2ccccc2C1=O	-6	nt	2	nt	nt	nt
Cc1noc(C)c1COc1ccc(C(=O)N2CCN(S(=O)(=O)c3ccc(F)cc3)CC2)cc1	nt	8	-2	3	26*	-1
COC(=O)C[C@@H]1CC[C@@H](NC(=O)c2ccccc2)[C@@H](CO)O1	10	-6	1	17[16.7 µM]	0	0
Cc1ccccc1S(=O)(=O)NC(=O)C1(C)CCN1C(=O)CCc1ccc(Cl)cc1Cl (stereo unspecified)	-1	9	4	71*	4	-1
CC1(C)CC(=O)C=C(c2cccc3c2oc2ccccc23)C1	-5	-24	-6	72*	-3	-13
COc1ccc(S(=O)(=O)N(C)C[C@@H]2OCCCC[C@@H](C)Oc3ccc(NS(=O)(=O)c4ccc(Cl)cc4)cc3C(=O)N([C@@H](C)CO)C[C@H]2C)cc1	nt	66*	-6	nt	0	12
COc1ccc(S(=O)(=O)N(C)C[C@@H]2OCCCC[C@H](C)Oc3ccc(NC(=O)Nc4ccc(C(F)(F)F)cc4)cc3C(=O)N([C@@H](C)CO)C[C@H]2C)cc1	-20	12	-11	3[16.7 µM]	0	5
O=C(Nc1csc([N+](=O)[O-])c1)Nc1c(Cl)cccc1Cl	-5	5	0	18	-5	6
SMILES	PGC1a acetyl inh	PAX8 reporter	FN deposition inh	Env fusion inh	F508del corr	EWS-Fli block
O=C(C[n+]1cccc(CNC(=O)c2ccc(OC(F)F)cc2)c1)Nc1ccccc1Cl	nt	10	-2	-50	nt	nt
Clc1ccccc1CN(Cc1ccccc1)C(c1cccs1)c1nnnn1C1CCCC1 (stereo unspecified)	-25	3	-1	83*	nt	nt
O=C(C[C@@H]1CC[C@H](NC(=O)C2CCOCC2)[C@H](CO)O1)NCc1ccncc1	6	nt	nt	nt	-1	-2
CCOC(=O)c1c(CSc2ccccc2)n(C)c2ccc(O)c(CN3CCN(C)CC3)c12	-16	22	4	43	1	7
CN1C(=O)c2cc(NC(=O)c3cccs3)ccc2OC[C@@H]2O[C@H](CC(=O)N3CCCCC3)CC[C@@H]21	-9	8	-20	14[16.7 µM]	1	-20
COc1ccc(NC(=O)Nc2ccc3c(c2)C(=O)N([C@H](C)CO)C[C@H](C)[C@@H](CN(C)Cc2ccc(C(F)(F)F)cc2)OCCCC[C@H](C)O3)cc1	0	50	-5	7[16.7 µM]	-2	13
CCOC(=O)c1c(CSc2ccc(C)cc2)n(C)c2cc(Br)c(O)c(CN(C)C)c12	-19	31	3	87*	0	2
C[C@H](CO)N1C[C@H](C)[C@@H](CN(C)C(=O)Nc2ccc(F)cc2)OCCCC[C@H](C)Oc2ccc(N(C)C)cc2C1=O	0	6	nt	-62[16.7 µM]	1	-5
COc1ccc(NC(=O)Nc2ccc3c(c2)C(=O)N([C@@H](C)CO)C[C@H](C)[C@@H](CN(C)S(=O)(=O)c2c(C)noc2C)OCCCC[C@H](C)O3)cc1	30	3	nt	68*[16.7 µM]	2	-1
Cc1cc(NC(=O)CSc2nc(-c3cccs3)cc(C(F)(F)F)n2)no1	-3	nt	nt	nt	nt	nt
C[C@H]1CCCCO[C@@H](CN(C)Cc2ccc(C(=O)O)cc2)[C@@H](C)CN([C@@H](C)CO)C(=O)c2cc(NC(=O)Cc3ccccc3)ccc2O1	-10	-8	nt	1[16.7 µM]	1	-7
CC12CC3CC(C)(C1)CC(C(=O)NCc1ccncc1)(C3)C2	-12	-4	-4	101*	-3	0
O=S(=O)(c1cc(F)ccc1F)N1CCC2(CC1)OCCO2	nt	9	nt	60*	0	nt
COC(=O)c1cc(C)nc2c1C(=O)C(=O)C=C2N1CCOCC1	nt	106*	-2	-1	-4	73*
Cn1cnc2nc[nH]c2c1=S	7	-3	-10	0	16*	-2
COc1ccc(-n2nnnc2SCC(=O)NC2CC2)cc1	nt	75*	-2	nt	0	4
Cc1cc(C)n(-c2nc(NCCCN(C)C)c3c4c(sc3n2)CCCC4)n1	-19	7	3	17	-35	11
CO[C@@H]1CN(C)C(=O)c2cc(NC(=O)c3ccccc3F)ccc2OC[C@H](C)N(CC2CC2)C[C@@H]1C	-10	-8	-8	nt	2	3
C[C@H]1CN([C@@H](C)CO)S(=O)(=O)c2ccc(/C=C/c3ccccc3)cc2O[C@@H]1CN(C)Cc1cccnc1	16	86*	nt	13[16.7 µM]	-1	20
Cc1ccc(SCC(=O)OCC(=O)N(CCC#N)c2ccccc2)cc1C	nt	3	4	5	-3	-1
CO[C@H]1CN(C)C(=O)c2cc(NC(=O)NC3CCCC3)ccc2OC[C@H](C)NC[C@@H]1C	nt	nt	-11	nt	nt	nt

Compound activity deposited in PubChem BioAssay by Broad Institute.
